Measurements: ChEMBL document CHEMBL1157034, “Synthesis of 1-benzyl-3-(5-hydroxymethyl-2-furyl)selenolo[3,2-c]pyrazole derivatives as new anticancer agents” (Eur J Med Chem, 2010)

How the values were obtained:
NCI-H226 = test: Antitumor activity against human NCI-H226 cells after 48 hrs by MTT assay; format: functional, cell-based; conditions: NCI-H226, 48 h
In short: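 Cells grown at 37 °C in humidified 5% CO2, seeded at 1×10^4 cells/well, and allowed to attach for 24 h. They were then exposed to a range of concentrations for 48 h, washed with PBS, and given 1 mg/ml MTT for 2 h. Formazan was dissolved in DMSO and read at 570 nm.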

ACHN = test: Antitumor activity against human ACHN cells after 48 hrs by MTT assay; format: functional, cell-based

With `OCc1ccc(-c2nn(Cc3ccccc3)c3ccccc23)o1` the IC50 (NCI-H226) was 25 µM and the IC50 (ACHN) was 0.3 µM.
